These results are taken from ChEMBL document CHEMBL1129030, “Potent, selective, orally active 3-oxo-1,4-benzodiazepine GPIIb/IIIa integrin antagonists” (J Med Chem, 1996).

Several values for one entry are separate records, joined by “and”; a condition that tells them apart may be missing. Equal entries are not always repeated.

Assay [1] concerns the target Integrin alpha-IIb/beta-3 (Homo sapiens, UniProt P05106+P08514). Nature of the assay: Inhibition of binding to purified integrin alphaIIb-beta3 of human platelets.
In assay [2] the test system is Canis familiaris. Put plainly: Ex vivo inhibition of platelet aggregation in canine whole blood/collagen at a dose of 0.3 mg/kg after i.d. administration; […]. The assay is classed as functional. The note with it: Canis lupus familiaris, route intraduodenal. Put shortly: (§1)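 Conscious dogs dosed either by intravenous bolus or by short intraduodenal infusion through a catheter, at 0.3–3 mg/kg. Blood was drawn serially for up to 390 min. Platelet aggregation was measured ex vivo in collagen-stimulated canine whole blood. The readouts were maximal % inhibition, time to maximal inhibition, duration of maximal inhibition, and % inhibition at 390 min.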

Assay [3] deals with Canis familiaris. Nature of the assay: Ex vivo inhibition of platelet aggregation in canine whole blood/collagen at a dose of 0.3 mg/kg after i.v. administration; range is 90-100. To be noted: Canis lupus familiaris, route intravenous. The assay is classed as functional. Put shortly: as §1
Assay [4] is filed under the species Canis familiaris. Put plainly: Duration for maximal inhibition of platelet aggregation in canine. The assay is classed as functional, Canis lupus familiaris. Put shortly:
as §1

The species named for a further assay is Homo sapiens. Put plainly: In vitro Inhibitory activity against patelet aggregation in human platelet-rich plasma induced by ADP. The assay is classed as functional.
The species entered for assay [5] is Canis familiaris. Put plainly: Time required for maximal inhibition of platelet aggregation in canine. The assay is classed as functional, Canis lupus familiaris. Put shortly: as §1
Assay [6] has as its system Canis familiaris. Put plainly: Ex vivo inhibition of platelet aggregation in canine whole blood/collagen at a dose of 0.3 mg/kg after i.v. administration at 390 min. The assay is classed as functional. To be noted: Canis lupus familiaris, 6.5 h, route intravenous. Put shortly: as §1
The subject of assay [7] is Canis familiaris. Nature of the assay: Ex vivo inhibition of platelet aggregation in canine whole blood/collagen at a dose of 0.3 mg/kg after i.d. administration at 390 min. The assay is classed as functional. The note with it: Canis lupus familiaris, 6.5 h, route intraduodenal. Put shortly: as §1
For assay [8], the system named is Canis familiaris. Put plainly: Ex vivo inhibition of platelet aggregation in canine whole blood/collagen at a dose of 3 mg/kg after i.d. administration; range is 90-100. The note with it: Canis lupus familiaris, route intraduodenal. The assay is classed as functional. Put shortly: as §1

Integrin alpha-IIb/beta-3, sequence (P05106 27-788 limits assumed): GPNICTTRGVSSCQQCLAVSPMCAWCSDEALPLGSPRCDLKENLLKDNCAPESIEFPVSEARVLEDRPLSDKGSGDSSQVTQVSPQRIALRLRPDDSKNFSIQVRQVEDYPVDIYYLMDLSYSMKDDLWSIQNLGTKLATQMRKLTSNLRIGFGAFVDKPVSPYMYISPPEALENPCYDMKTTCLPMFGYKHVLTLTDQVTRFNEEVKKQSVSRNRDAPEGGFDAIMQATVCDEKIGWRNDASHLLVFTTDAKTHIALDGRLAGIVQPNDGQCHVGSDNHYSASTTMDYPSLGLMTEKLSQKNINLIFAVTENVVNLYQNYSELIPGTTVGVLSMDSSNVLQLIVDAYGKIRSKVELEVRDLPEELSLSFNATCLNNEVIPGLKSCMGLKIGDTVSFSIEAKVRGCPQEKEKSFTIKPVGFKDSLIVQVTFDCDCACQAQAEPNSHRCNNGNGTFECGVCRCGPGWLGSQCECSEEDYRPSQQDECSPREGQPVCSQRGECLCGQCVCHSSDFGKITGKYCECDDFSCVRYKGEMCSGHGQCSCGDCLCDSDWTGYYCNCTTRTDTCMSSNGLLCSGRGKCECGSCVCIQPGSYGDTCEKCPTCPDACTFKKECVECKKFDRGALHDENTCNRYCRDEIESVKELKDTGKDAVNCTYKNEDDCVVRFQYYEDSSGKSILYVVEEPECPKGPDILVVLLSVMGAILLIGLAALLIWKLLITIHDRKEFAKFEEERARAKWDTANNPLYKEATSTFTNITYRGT
Integrin alpha-IIb/beta-3, sequence (P08514 32-887 limits assumed): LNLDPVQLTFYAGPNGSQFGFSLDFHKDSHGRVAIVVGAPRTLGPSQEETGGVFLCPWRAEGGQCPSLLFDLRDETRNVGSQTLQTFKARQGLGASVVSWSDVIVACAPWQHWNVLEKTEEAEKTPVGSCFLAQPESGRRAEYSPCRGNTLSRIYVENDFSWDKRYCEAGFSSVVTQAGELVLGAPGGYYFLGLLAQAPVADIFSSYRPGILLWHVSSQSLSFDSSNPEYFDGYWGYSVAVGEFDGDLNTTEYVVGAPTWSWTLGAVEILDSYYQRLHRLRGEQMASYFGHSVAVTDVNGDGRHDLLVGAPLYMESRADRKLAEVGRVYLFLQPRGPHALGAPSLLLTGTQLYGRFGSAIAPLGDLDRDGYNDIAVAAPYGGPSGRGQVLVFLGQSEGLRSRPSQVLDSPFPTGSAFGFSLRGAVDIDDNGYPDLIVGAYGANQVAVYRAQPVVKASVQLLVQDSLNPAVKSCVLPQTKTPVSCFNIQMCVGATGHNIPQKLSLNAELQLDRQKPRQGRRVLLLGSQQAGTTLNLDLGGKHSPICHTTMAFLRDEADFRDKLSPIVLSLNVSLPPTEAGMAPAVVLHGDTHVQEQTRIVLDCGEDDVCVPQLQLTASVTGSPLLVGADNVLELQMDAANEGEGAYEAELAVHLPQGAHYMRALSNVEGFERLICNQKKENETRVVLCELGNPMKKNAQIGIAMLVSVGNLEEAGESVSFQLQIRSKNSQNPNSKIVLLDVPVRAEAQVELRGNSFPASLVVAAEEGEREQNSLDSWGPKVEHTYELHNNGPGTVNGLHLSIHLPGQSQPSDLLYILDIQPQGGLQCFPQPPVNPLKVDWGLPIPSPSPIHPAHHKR
Integrin alpha-IIb/beta-3, sequence (P08514 891-1039 limits assumed): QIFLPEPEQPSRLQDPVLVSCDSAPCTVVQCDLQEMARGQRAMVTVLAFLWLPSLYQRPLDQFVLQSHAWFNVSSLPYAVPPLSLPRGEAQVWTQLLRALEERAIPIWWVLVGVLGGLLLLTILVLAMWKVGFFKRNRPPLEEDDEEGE

As to `N=C(N)c1ccc(NC(=O)c2ccc3c(c2)NC(CC(=O)O)C(=O)N(CCc2ccccc2)C3)cc1` (configuration not stated), the affinity in assay [1], expressed as Ki, was 0.0028 µM.

In the case of `O=C(O)CC1Nc2ccc(C(=O)N3CCC(C4CCNCC4)CC3)cc2CN(CCc2ccccc2)C1=O` (configuration not stated), the inhibition in vivo (commonly the share of the control response that was lost under treatment) at 0.3 mg/kg in the assay on Canis familiaris [2] stood at 70%; in the assay on Canis familiaris [3] it was 90%. Besides, the Duration in the assay listed under Canis familiaris [4] was 140 min. The affinity in assay [1] corresponds to a Ki of 0.0015 µM. Also, the IC50 – broadly, the concentration at which inhibition is half-maximal – in the assay listed under Homo sapiens came out at 0.02 µM. The Time in the assay filed under Canis familiaris [5] was 10 min and 30 min.

Regarding `CN1Cc2cc(C(=O)N3CCC(C4CCNCC4)CC3)ccc2NC(CC(=O)O)C1=O` (configuration not stated), the figures for the inhibition in vivo at 0.3 mg/kg with Canis familiaris [3], in the assay with Canis familiaris [6] and in the assay on Canis familiaris [7] were 90%, 50% and 60%, respectively. The Duration in the assay filed under Canis familiaris [4] is recorded as 240 min. Besides, the Ki – broadly, a measure of affinity in units of concentration, obtained from inhibition or displacement – in assay [1] was 0.004 µM. The compound also gave an IC50 in the assay listed under Homo sapiens of 0.106 µM. In addition, the Time in the assay filed under Canis familiaris [5] was 5 min and 10 min. Moreover, 3 mg/kg produced 90% inhibition in vivo in the assay with Canis familiaris [8].

In the assay filed under Homo sapiens, `CN1C(=O)c2ccccc2SSc2ccccc2NC(=O)[C@H](CC(=O)O)NC(=O)CNC(=O)[C@@H]1CCCN=C(N)N` [SKF-107260] showed an IC50 of 0.057 µM. In other words, the double-digit nanomolar range.

Compound `CN(CCCC1CCNCC1)C(=O)c1ccc2c(c1)CN(CCc1ccccc1)C(=O)C(CC(=O)O)N2` (configuration not stated) had a Ki in assay [1] of 0.008 µM. Half-maximal inhibition in the assay filed under Homo sapiens (IC50) was put at 0.06 µM.

For `N=C(N)c1cccc(NC(=O)c2ccc3c(c2)CN(CCc2ccccc2)C(=O)C(CC(=O)O)N3)c1` (configuration not stated), the Ki in assay [1] amounted to 0.026 µM. The compound further came in with an IC50 in the assay listed under Homo sapiens of 0.38 µM.

With `CN(C(=O)c1ccc2c(c1)NC(CC(=O)O)C(=O)N(CCc1ccccc1)C2)c1ccc(C(=N)N)cc1` (configuration not stated), the inhibition constant Ki in assay [1] worked out at 0.0016 µM. The same compound had an IC50 in the assay filed under Homo sapiens of 0.065 µM.
